Assays:
[1] = Half-life in rat plasma when administered perorally at a dose of 10 mg/kg; format: ADME, organism-based; parameters: dose 10 mg/kg, route oral; details: po
Outline: (§1)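 Male Fischer 344 rats were dosed at 10 mg/kg iv, 10 mg/kg ip, or 10 or 100 mg/kg po, with five rats per route and dose. One rat was sampled for blood and brain at each time: 0.25, 0.5, 1, 2 and 4 h after iv/ip, and 0.5, 1, 2, 4 and 6 h after po. Plasma and brain homogenates were derivatized, extracted and quantified by negative-ion chemical ionization GCMS (LOQ 100 pg/mL plasma, 1 ng/g brain).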

[2] = Brain concentration after 2 hr at a dose of 10 mg/kg when administered perorally; details: po
[3] = Brain concentration after 0.5 h at a dose of 10 mg/kg when administered intraperitoneally; details: ip
[4] = Plasma concentration after 1 hr at a dose of 10 mg/kg when administered intraperitoneally; details: ip
[5] = system: Rattus norvegicus; assay: Area under curve was evaluated in rat brain when administered intravenously at a dose of 10 mg/kg for 4 or 6 hours; format: ADME, organism-based; parameters: dose 10 mg/kg, route intravenous; details: in vivo, iv
[6] = Time of maximum concentration achieved in rat brain when administered intraperitoneally at a dose of 10 mg/kg; format: ADME, organism-based; parameters: dose 10 mg/kg, route intraperitoneal; details: ip
Outline: (§2)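 Male Fischer 344 rats dosed iv or ip at 10 mg/kg, or orally at 10 or 100 mg/kg; five rats per route and dose. Blood and brain taken from one rat per time point (0.25, 0.5, 1, 2, 4 h after iv/ip; 0.5, 1, 2, 4, 6 h after po). Plasma and brain homogenates derivatized, extracted, assayed by negative-ion chemical ionization GCMS (LOQ 100 pg/mL plasma, 1 ng/g brain).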

[7] = in vivo; details: plasma, iv, 10 mg/kg
[8] = system: Rattus norvegicus; assay: Area under curve was evaluated in rat plasma when administered perorally at a dose of 10 mg/kg for 4 or 6 hours; format: ADME, organism-based; parameters: dose 10 mg/kg, route oral; details: in vivo, po; outline: as §1
[9] = Brain concentration after 6 hr at a dose of 10 mg/kg when administered perorally; details: po
[10] = system: Rattus norvegicus; assay: Area under curve was evaluated in rat plasma when administered intravenously at a dose of 10 mg/kg for infinite hours; format: ADME, organism-based; parameters: time infinity, dose 10 mg/kg, route intravenous; details: in vivo, iv; outline: as §1
[11] = system: Rattus norvegicus; assay: Area under curve was evaluated in rat plasma when administered perorally at a dose of 10 mg/kg for infinite hours; format: ADME, organism-based; parameters: time infinity, dose 10 mg/kg, route oral; details: in vivo, po; outline: as §1
[12] = Brain concentration after 2 hr at a dose of 100 mg/kg when administered perorally; details: po
[13] = Brain concentration after 1 hr at a dose of 100 mg/kg when administered perorally; details: po
[14] = Maximum concentration achieved in rat plasma when administered perorally at a dose of 100 mg/kg; format: ADME, organism-based; parameters: dose 100 mg/kg, route oral; details: po; outline: as §2
[15] = Time of maximum concentration achieved in rat plasma when administered perorally at a dose of 10 mg/kg; format: ADME, organism-based; parameters: dose 10 mg/kg, route oral; details: po; outline: as §2
[16] = Brain concentration after 4 hr at a dose of 10 mg/kg when administered intraperitoneally; details: ip
[17] = Plasma concentration after 0.5 hr at a dose of 10 mg/kg when administered perorally; details: po
[18] = Plasma concentration after 0.5 hr at a dose of 10 mg/kg when administered intravenously; details: iv
[19] = Time of maximum concentration achieved in rat brain when administered perorally at a dose of 100 mg/kg; format: ADME, organism-based; parameters: dose 100 mg/kg, route oral; details: po; outline: as §2
[20] = system: Rattus norvegicus; assay: Bioavailability was evaluated in rat plasma when administered intraperitoneally at a dose of 10 mg/kg; format: ADME, organism-based; details: in vivo, ip
[21] = system: Rattus norvegicus; assay: Area under curve was evaluated in rat brain when administered perorally at a dose of 100 mg/kg for 4 or 6 hours; format: ADME, organism-based; parameters: dose 100 mg/kg, route oral; details: in vivo, po
[22] = system: Rattus norvegicus; assay: Area under curve was evaluated in rat brain when administered intravenously at a dose of 10 mg/kg for infinite hours; format: ADME, organism-based; parameters: time infinity, dose 10 mg/kg, route intravenous; details: in vivo, iv
[23] = Plasma concentration after 2 hr at a dose of 100 mg/kg when administered perorally; details: po
[24] = Clearance rate in rat plasma when administered intraperitoneally at a dose of 10 mg/kg; format: ADME, organism-based; parameters: dose 10 mg/kg, route intraperitoneal; details: ip, read-out: Clp (converted); outline: as §1
[25] = Bioavailability in rat (dose 10 mg/kg p.o.); format: ADME, organism-based; details: in vivo, po
[26] = Time of maximum concentration achieved in rat brain when administered perorally at a dose of 10 mg/kg; format: ADME, organism-based; parameters: dose 10 mg/kg, route oral; details: po; outline: as §2
[27] = Brain concentration after 4 hr at a dose of 100 mg/kg when administered perorally; details: po
[28] = system: Rattus norvegicus; assay: Area under curve was evaluated in rat plasma when administered perorally at a dose of 100 mg/kg for 4 or 6 hours; format: ADME, organism-based; parameters: dose 100 mg/kg, route oral; details: in vivo, po; outline: as §1
[29] = in vivo; details: brain, iv, 10 mg/kg
[30] = system: Rattus norvegicus; assay: Bioavailability was evaluated in rat plasma when administered intravenously at a dose of 10 mg/kg; <Tr>; format: ADME, organism-based; details: in vivo, iv
[31] = Plasma concentration after 4 hr at a dose of 10 mg/kg when administered perorally; details: po
[32] = system: Rattus norvegicus; assay: Area under curve was evaluated in rat plasma when administered intraperitoneally at a dose of 10 mg/kg for 4 or 6 hours; format: ADME, organism-based; parameters: dose 10 mg/kg, route intraperitoneal; details: in vivo, ip; outline: as §1
[33] = Plasma concentration after 4 hr at a dose of 10 mg/kg when administered intraperitoneally; details: ip
[34] = Maximum concentration achieved in rat plasma when administered perorally at a dose of 10 mg/kg; format: ADME, organism-based; parameters: dose 10 mg/kg, route oral; details: po; outline: as §2
[35] = Plasma concentration after 4 hr at a dose of 10 mg/kg when administered intravenously; details: iv
[36] = Plasma concentration after 6 hr at a dose of 10 mg/kg when administered perorally; details: po

N[C@](CC1c2ccccc2Oc2ccccc21)(C(=O)O)[C@H]1C[C@@H]1C(=O)O
half-life [1]: 2.64 h
concentration at 2 h [2]: 3 ng/g
concentration at 0.5 h [3]: 246 ng/g
concentration at 1 h [4]: 4570 ng/mL
AUC [5]: 701 ng·h/mL
Tmax [6]: 0.5 h
concentration at 0.25 h [7]: 12000 ng/mL
AUC [8]: 217 ng·h/mL
concentration at 6 h [9]: 4.8 ng/g
AUC [10]: 8400 ng·h/mL
AUC [11]: 284 ng·h/mL
concentration at 2 h [12]: 23.9 ng/g
concentration at 1 h [13]: 16.4 ng/g
Cmax [14]: 475 ng/mL
Tmax [15]: 0.5 h
concentration at 4 h [16]: 149 ng/g
concentration at 0.5 h [17]: 64.1 ng/mL
concentration at 0.5 h [18]: 5970 ng/mL
Tmax [19]: 6 h
Bioavailabiility [20]: 152%
AUC [21]: 120 ng·h/mL
AUC [22]: 1840 ng·h/mL
concentration at 2 h [23]: 420 ng/mL
CL/F [24]: 13 mL/min/kg
F [25]: 2%
bioavailability [25]: 3.4%
Tmax [26]: 4 h
concentration at 4 h [27]: 20.1 ng/g
AUC [28]: 1380 ng·h/mL
concentration at 0.25 h [29]: 234 ng/g
Bioavailabiility [30]: <Tr>
concentration at 4 h [31]: 28.3 ng/mL
AUC [32]: 12700 ng·h/mL
concentration at 4 h [33]: 39.9 ng/mL
Cmax [34]: 64.1 ng/mL
concentration at 4 h [35]: 35.9 ng/mL
concentration at 6 h [36]: 17.5 ng/mL

— ChEMBL document CHEMBL1131460, “2-substituted (2SR)-2-amino-2-((1SR,2SR)-2-carboxycycloprop-1-yl)glycines as potent and selective antagonists of group II metabotropic glutamate receptors. 2. Effects of aromatic substitution, pharmacological characterization, and bioavailability” (J Med Chem, 1998)
